TRPC4 inh: inhibitors of mouse TRPC4 channel; B-score at 10 µM; AID 2247; Q9QUQ5; HEK293 TRPC4beta/mu-opioid, DAMGO-evoked Fluo4 calcium flux; stronger effect = lower value; actives 0.39% (n = 300,000);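 active = B-score over 3 SD under the library average, no early fluorescence shift, positive overall ratio signal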
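Assay system: TRPC4beta/mu-opioid receptor HEK293 cell line; compound dosing: single concentration per test compound; detection: Fluo4 Ca2+ flux fluorescence; evaluation: per-well B score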
DSG3 Ab inh: human desmoglein-3 autoantibody binding inhibition; P32926; actives 0.48% (n = 310,000); AID 588358; binding (percent of control), % at 10 µM; DSG3-coupled beads, scFv-anti-DSG3-GFP binding, flow cytometry; stronger effect = lower value;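 active = binding more than 3 SD below its plate's average and above zero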;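 also: hits lower antibody fragment binding to DSG3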
TRPC4 PAM: allosterically enhances the mouse TRPC4 cation channel | actives 0.42% (n = 310,000) | HEK293 TRPC4beta/mu-opioid, DAMGO EC20, Fluo-4 Ca2+ flux; stronger effect = higher value | Q9QUQ5 | B-score at 10 µM | AID 2227;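 active = B-score of calcium response area above 5 SD of library B-scores, with initial fluorescence ratio within 5 SD of library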
TRPC4 act: TRPC4 (mouse) channel activation; AID 2237; HEK293 TRPC4beta/mu-opioid, Fluo4 calcium fluorescence; stronger effect = higher value; B-score at 10 µM; Q9QUQ5; actives 0.49% (n = 310,000);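 active = B-score above 5 SD of library B-scores, and initial fluorescence ratio not above library mean plus 5 SD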;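 also: positive B-score marks a calcium rise read as TRPC4 activation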
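Assay system: HEK293 stable line with TRPC4beta plus mu-opioid receptor. Times: dye 45 min RT, read 110 s. Measured by: kinetic Fluo4 calcium fluorescence. Measure: B score of integrated ratio. Controls: assay buffer as low control, maximal DAMGO as high control.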
TRPC6 activator: activators of mouse TRPC6 channel; Q61143; HEK293-TRPC6 membrane potential dye fluorescence; stronger effect = higher value; B-score at 10 µM; actives 0.13% (n = 310,000); AID 2550;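 active = B-score of the integrated fluorescence ratio above library mean plus 3 SD, and starting fluorescence ratio within library mean plus 5 SD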;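 also: higher score means more depolarization so channel activation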
TRPC6 inhibitor: blocks the mouse TRPC6 cation channel. actives 1.1% (n = 310,000). Q61143. B-score at 10 µM. HEK293-TRPC6, membrane potential dye, ACh-evoked depolarization; stronger effect = lower value;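 active = B-score under library mean minus 3 SD, initial fluorescence not abnormally high, positive integrated signal ratio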;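 also: B-score derived from integrated fluorescence ratio over the kinetic read; more negative B-score means stronger inhibition of depolarization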
Hits are given with their value; – = inactive; · = not tested or not shown. Sampled rows, rich in hits. Any-hit rate of the full collection: about 2.5%.

SMILES | TRPC4 inh | DSG3 Ab inh | TRPC4 PAM | TRPC4 act | TRPC6 activator | TRPC6 inhibitor
CC(=O)N1C(=O)/C(=C2\SC(=S)N(c3c(C)n(C)n(-c4ccccc4)c3=O)C2=O)c2ccccc21 | – | 67 | – | – | – | –
Cc1cc(C)c(NC2=NCC(=O)N2C2CCCCC2)c(C)c1 | – | – | – | – | – | –
Cc1occc1C(=O)N=Nc1c(O)n(C)c2ccccc12 | – | 84 | – | – | – | –
COc1cc2c(cc1NC(=O)C(C)Sc1ccc(NC(C)=O)cc1)oc1ccccc12 (configuration not stated) | – | – | 11 | – | – | –
COc1cccc(O)c1CN1CCCC(C(=O)c2cccc(C(F)(F)F)c2)C1 (configuration not stated) | -7 | – | – | – | – | –
Cc1c(-c2ccccc2)nc2ccccc2c1C(=O)O | – | – | – | – | – | –
COc1ccc(CN2CCCC2C(=O)Nc2ccc(OC)c(OC)c2)cc1OC (configuration not stated) | – | – | – | – | – | -5.69
O=C(NC(=S)Nc1ccc(-c2nc3ncccc3o2)cc1)c1ccccc1F | – | – | – | – | – | –
c1cncc(-c2nc(NCCCn3ccnc3)c3ccccc3n2)c1 | – | – | – | – | – | –
Cn1cnc(C(=O)NCc2ccccc2)c1C(=O)NCc1ccccc1 | · | 70 | · | · | · | ·
Cc1ccc(-c2cc(C(=O)Nc3cc(C)on3)c3ccccc3n2)cc1 | – | – | – | – | – | –
CCCn1ncc(CN2CCC(n3nccc3NC(=O)CCc3ccccc3)CC2)c1C | – | – | – | 100 | – | –
O=C(NCCC(=O)N1CCN(S(=O)(=O)c2ccccc2Cl)CC1)Nc1ccccc1 | · | – | · | · | · | ·
Cc1onc(-c2ccccc2Cl)c1C(=O)N1CCN(C/C=C/c2ccccc2)CC1 | – | – | – | 101 | – | –
COC(=O)c1ccc(NC(=O)c2cc(-c3ccccn3)nc3ccccc23)cc1 | – | 4.9 | – | – | – | –
Cc1ccc(NS(=O)(=O)c2cc(Br)cnc2N)c(Cl)c1 | – | – | – | – | – | –
COc1ccc2cc3c(N)nn(C(=O)c4ccc(F)cc4)c3nc2c1 | – | 62 | – | – | – | –
CO/N=C/c1ccc(N2CCN(C(=O)c3ccc(F)cc3)CC2)c([N+](=O)[O-])c1 | – | – | – | – | – | –
Cc1ccc(S(=O)(=O)NCc2ccc(C(=O)NCCc3ccc(S(N)(=O)=O)cc3)cc2)cc1 | – | – | – | – | – | –
Cc1ccc(CNC(=O)C2CCCN(c3cnccn3)C2)cc1 (configuration not stated) | – | – | – | – | – | –
Cc1ccc(C)n1Cc1ccc(C(=O)O)cc1 | · | 68 | · | · | · | ·
CC(=O)/C(C(=N)N1CCN(Cc2ccccc2)CC1)=C(\C)O | – | · | – | – | – | –
COCCN(C(=O)c1cc(-c2ccco2)nc2ccccc12)c1c(N)n(Cc2ccccc2)c(=O)[nH]c1=O | · | – | · | · | · | ·
COCCn1c(SC(C)C(=O)Nc2ccc(N3CCOCC3)cc2)nnc1-c1ccncc1 (configuration not stated) | – | – | – | – | – | –
O=C1c2ccccc2S(=O)(=O)c2cc(C(=O)N(c3ccccn3)c3ccccn3)ccc21 | – | – | – | 135 | – | –
SMILES | TRPC4 inh | DSG3 Ab inh | TRPC4 PAM | TRPC4 act | TRPC6 activator | TRPC6 inhibitor
CC(OC(=O)C1CSC2(C)CCC(=O)N12)C(=O)Nc1ccc(F)cc1 (configuration not stated) | · | – | · | · | · | ·
O=C(OC1C2CCC1C1CN(CCc3ccccc3)CC12)c1ccccc1 (configuration not stated) | -6 | – | – | – | – | –
CN1CCN(C(=O)COCc2cc(-c3ccc4c(c3)OCO4)on2)CC1 | – | – | – | – | – | –
COc1ccc(N2CCN(S(=O)(=O)c3c(C)n(C)c(=O)n(C)c3=O)CC2)cc1 | – | – | – | – | – | –
O=C(NC(c1ccccc1)c1cc(Cl)c2cccnc2c1O)c1cccnc1 (configuration not stated) | – | · | – | – | – | -5.8
Cc1ccc(C)c(N(CC(=O)NC2CCCC2)C(=O)c2oc(C(C)(C)C)cc2C)c1 | – | – | – | – | – | –
COc1cc(OC)c(OC)cc1CCC(C)NCCC(c1ccccc1)c1ccccc1 (configuration not stated) | – | – | – | 87 | – | –
C=C(c1ccc(O)cc1)c1ccc(O)cc1 | -6 | – | – | – | – | –
COc1ccc(N(C)C(=O)CCC(=O)Nc2ccc3nc(N4CCOCC4)cc(C)c3c2)c(OC)c1 | – | 89.4 | – | – | – | –
O=C(/C=C/c1ccc(Br)o1)OCc1nc2ccsc2c(=O)[nH]1 | – | 49.6 | – | – | – | –
O=C(NCc1ccccc1Cl)c1cc([N+](=O)[O-])ccc1Cl | – | 72.1 | – | – | – | –
COc1ccc(CN=CC2=C(O)CNC2=O)cc1 | – | – | – | – | – | –
Cn1c(N)c(C(=O)COC(=O)c2cc(S(=O)(=O)N3CCOCC3)ccc2F)c(=O)n(C)c1=O | · | – | · | · | · | ·
Cc1nc(Nc2cccc(C(C)O)c2)c2nnn(Cc3ccccc3F)c2n1 (configuration not stated) | – | – | – | – | – | –
Cc1ccc(-c2n[nH]c(=O)c3ccccc23)cc1S(=O)(=O)Nc1ccccc1 | – | – | 12 | – | – | –
CC(=O)Nc1ccc(/C=N/Nc2nc3ccccc3[nH]2)cc1 | – | – | – | – | – | –
COc1ccc2[nH]c3c(c2c1)CCN1C(=O)C(CC(=O)NCc2cccc(C(F)(F)F)c2)C[C@H](C(=O)N2CCCCC2)[C@@]31C (some centres not stated) | · | 79 | · | · | · | ·
Clc1ccc2[nH]c3c(c2c1)CNCC3 | – | – | 19 | – | – | –
COCc1cc(C)nc(SCC(=O)Nc2cccc3cccnc23)c1C#N | – | 23.3 | – | – | – | –
CCOC(=O)C1=NN(C(=O)c2cccc(Br)c2)C(O)(C(C)(C)C)C1 (configuration not stated) | – | · | – | 180 | – | –
CCOC(=O)c1c(C)nc(C)c2c(=O)oc3ccccc3c12 | – | 95.3 | – | – | – | –
CN1CCCN(S(=O)(=O)c2ccc(Cl)c(Cl)c2)CC1 | – | – | 12 | – | – | –

From PubChem BioAssay
